# Screening data (PubChem BioAssay)
# Sampled rows, rich in hits. Any-hit rate of the full collection: about 3.8%.
# XiGFP reactiv – activators of inactive X chromosome reactivation, primary screen, imaging, XiGFP fibroblasts, GFP high-content imaging, set 2. XiGFP mouse fibroblasts, % GFP-positive cells imaging, 3 d; cells co-treated with 5-aza-dC sensitizer; scaled so ellipticine positive control = 100%. 360,000 compounds, 0.055% hits. activation, % at 7.58 µM. AID 743238, 2013;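 active = mean normalized replicate activation at least 10% and every replicate at or above 10%; inconclusive = only one of the two criteria met; inactive = mean below 10% and not all replicates reach 10%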;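 note: 0% = median of on-plate neutral control wells and 100% = ellipticine 6 µM median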
#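 Assay system: SV40-immortalized XiGFP fibroblast cells, line 68-5-11; buffer or medium: DMEM plus 5-aza-dC sensitizer; compound: one concentration, pinned; timing: compounds 3 days, fix/stain 15 min at room temperature; benchmarks: positive control ellipticine, 6 µM final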
# FN deposit inh – inhibitors of fibronectin matrix deposition, primary screen, AH1F cells, Alexa488-fibronectin fluorescence, plate reader; AH1F fibroblasts, overnight; inhibition, % at 12.6 µM; 350,000 compounds, 0.086% hits; AID 743247, 2014;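 active = mean inhibition across replicates of 30% or more, regardless of how many single replicates reach that level; inconclusive = mean under 30% yet at least half of replicates reach 30%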;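 note: positive control wells lacked labelled fibronectin entirely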
#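 Schedule: 1 h cell adhesion before compound, then overnight fibronectin incubation; test system: AH1F fibroblast monolayer depositing Alexa488-labelled fibronectin into matrix; quantity: 10000 AH1F cells per well; probe or stimulus: fluorescent fibronectin at 24 nM final; signal: fluorescence, ex 485 nm, em 525 nm; evaluation: percent inhibition as loss of matrix-bound fibronectin fluorescence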
# DENV2 CPE – inhibitors of DENV2 cytopathic effect, primary screen, cell-based, plate reader, single concentration | CPE inhibition, % at 9.99 µM | 350,000 compounds, 1.7% hits | DENV2-infected cells, cytopathic effect rescue; in the data active = CPE inhibition above about 20%, passing the limit was not always enough; inconclusive = no clear call, values can overlap the other calls; tested in BHK-21 cells;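 note: 0% = median of neutral control wells and 100% = median of positive control wells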
# ARNT TACC3 PPI – disruptors of ARNT/TACC3 protein interaction, primary screen, biochemical, AlphaScreen, single concentration. 390,000 compounds, 0.66% hits. Transforming acidic coiled-coil-containing protein 3 (Homo sapiens), Q9Y6A5. AlphaScreen His-ARNT PAS-B/GST-TACC3 binding, luminescence; TACC3 fragment carries E629A point mutation. inhibition, % at 9.99 µM;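 active = mean inhibition of replicates at least 50% and at least half of replicates each reaching 50%; inconclusive = half or more replicates reach 50% but mean below 50%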;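 note: 0% = complete ARNT plus TACC3 wells and 100% = ARNT alone without TACC3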
# FGF22 binding – binders of human FGF22 protein, primary screen, FGF22 synaptogenesis inhibitor project, biophysical, thermal shift, single point; Fibroblast growth factor 22 (Homo sapiens), Q9HCT0; recombinant FGF22 thermal shift, SYPRO orange fluorescence; percent of sucrose octasulfate shift, DMSO zero; activity (Tm shift, normalised), % at 9.99 µM; 340,000 compounds, 1.5% hits; AID 651658, 2012;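 active = mean Tm shift, scaled 0 neutral to 100 positive control, at about 1.3% or above, every replicate too, limit read from the data; inconclusive = no clear call, values can overlap the other calls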
# Target sequence (Q9HCT0 whole entry, looked up): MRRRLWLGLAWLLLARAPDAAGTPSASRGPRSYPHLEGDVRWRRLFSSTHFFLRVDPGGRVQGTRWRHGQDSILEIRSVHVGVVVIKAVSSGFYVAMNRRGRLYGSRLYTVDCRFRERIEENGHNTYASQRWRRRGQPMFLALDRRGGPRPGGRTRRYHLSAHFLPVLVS
# SIRT5 block – SIRT5 desuccinylase inhibitors, primary screen, biochemical, fluorescence imaging, single point, set 5 | NAD-dependent protein deacylase sirtuin-5, mitochondrial (Homo sapiens), Q9NXA8 | Purified SirT5, succinyl-peptide AMC, trypsin-coupled fluorescence | inhibition, % at 15 µM | 330,000 compounds, 1.1% hits; in the data active = inhibition above about 15%; inconclusive = no clear call, values can overlap the other calls
# Target sequence (Q9NXA8 whole entry, looked up): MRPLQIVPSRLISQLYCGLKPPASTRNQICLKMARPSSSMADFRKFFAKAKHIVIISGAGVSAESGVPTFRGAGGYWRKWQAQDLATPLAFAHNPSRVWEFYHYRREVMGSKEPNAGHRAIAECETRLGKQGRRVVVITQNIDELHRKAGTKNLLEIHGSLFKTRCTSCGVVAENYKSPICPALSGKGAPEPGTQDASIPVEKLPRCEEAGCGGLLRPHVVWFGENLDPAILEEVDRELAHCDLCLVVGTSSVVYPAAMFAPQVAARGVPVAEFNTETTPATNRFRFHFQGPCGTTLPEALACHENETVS
# Active calls of the source: *; ? = inconclusive; / = no result shown; + = active, no number; ! = not confirmed by another sample.
SMILES,XiGFP reactiv,FN deposit inh,DENV2 CPE,ARNT TACC3 PPI,FGF22 binding,SIRT5 block
C[C@@H]1CN([C@@H](C)CO)C(=O)Cc2cc(N(C)C)ccc2O[C@@H]1CN(C)Cc1ccc(-c2ccccc2)cc1,0,6,-6,12,0,0
C#CCN(C[C@H]1[C@H](OC(=O)Nc2c(C)noc2C)[C@H](OC(=O)Nc2c(C)noc2C)C[C@@H](C(=O)OC)[C@H]1C(=O)OC)S(=O)(=O)c1ccc(C)cc1,1,22,70*,/,0,-4
C/C(=N/NC(=O)c1cccs1)c1c(C)[nH]n(-c2nc3ccccc3s2)c1=O,0,-17,-2,47*,0,4
CC(C)c1cccc(C(C)C)c1NC(=O)CNCC(O)c1ccccc1 (centres undefined),0,-2,-3,-22,0,1
COc1ccc(/C=C(\CC(=O)O)c2nc3ccccc3s2)cc1O,0,5,3,1,0,4
COc1ccc(S(=O)(=O)Nc2ccc3c(c2)C(=O)N([C@@H](C)CO)C[C@H](C)[C@H](CN(C)S(=O)(=O)c2ccc(C)cc2)OCCCC[C@@H](C)O3)cc1,0,1,-2,7,0,9
CC=Cc1ccc2n(c1=O)C[C@H]1[C@H](CO)[C@@H](C(=O)N3CCCCC3)[C@@H]2N1C(=O)C1CC1 (mixture of isomers),0,/,7,-13,/,-15
CC(C)(C)c1ccc(C(=O)NCCCn2ccnc2)cc1,0,-10,-4,+,0,-2
C/C=C/c1ccc([C@@H]2[C@@H](CO)N(C(=O)NCCC)[C@H]2CN(C)C(=O)CC)cc1,0,-14,78*,-6,/,/
CCCC(=O)Nc1ccc(Cl)c(NC(=S)NC(=O)c2ccco2)c1,0,0,2,-8,1.5*,/
CCC(CC)c1ncc[nH]1,0,6,-3,5,0,2
CO[C@@H]1CN(C)C(=O)c2cc(NC(=O)c3cccc(F)c3)ccc2OC[C@@H](C)N(C(C)=O)C[C@@H]1C,0,-5,/,/,/,/
COc1ccccc1C#Cc1ccc2c(c1)[C@H]1[C@H](CCN1C(=O)c1ccc(F)cc1)[C@@H](CO)N2,0,3,54*,/,/,18*
C/C=C/c1cnc2c(c1)C(=O)N([C@H](C)CO)C[C@@H](C)[C@H](CN(C)C(=O)Cc1ccccn1)O2,0,/,-1,2,0,2
CCCSc1ccc(C(=O)Nc2ccc(F)cc2F)cn1,0,-2,9,-31,0,-1
C/C(=N/NC(=O)OC(C)(C)C)c1ccco1,0,6,1,-15,44*,-4
CC1CCCCN1C(=O)COC(=O)C1CCN(S(=O)(=O)c2ccc(Cl)c(C(F)(F)F)c2)CC1 (centres undefined),0,-6,27*,-5,0,-1
CCc1ccc(CN(C)CCc2ccccn2)cc1,/,/,-3,-8,0,21*
C[C@@H]1CN([C@@H](C)CO)C(=O)c2cccc(NC(=O)Nc3ccc(F)cc3)c2O[C@H]1CN(C)S(=O)(=O)c1cn(C)cn1,0,/,/,/,/,/
